Source: PubChem
A selection: hits, their analogues and other compounds. The true share with any hit is near 2.3%.
OXTR potentiator = human OXTR potentiators, primary screen, fluorescence, CHO-OTR cells, Fluo-8 calcium; Oxytocin receptor (Homo sapiens), P30559; 0.061% of 320,000 active; AID 2445, 2010; activation, % at 3 µM; Fluo-8 calcium fluorescence, potentiator mode; 0% = oxytocin EC15, 100% = EC100;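 active = activation above that plate's cutoff, the mean activation of tested compounds plus 3 SD, cut at about 6.6% in these data, passing the limit was not always enough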
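test system = CHO-OTR cells, human receptor | compound = single-point 3.0 µM | schedule = 6 min compound pre-incubation at room temperature, 100 s kinetic read | signal = Fluo-8 no-wash calcium dye fluorescence, excitation 470-495 nm, emission 515-575 nm | repeats = single well per compound, singlicate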
TAAR1 antagonist = human TAAR1 antagonists, primary screen, Fluo-8 calcium fluorescence, CHO RD-HGA16 cells; inhibition, % at 3 µM; Trace amine-associated receptor 1 (Homo sapiens), Q96RJ0; antagonist; 1.5% of 360,000 active;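 active = inhibition above a per-plate cutoff, the mean inhibition of test compounds on that plate plus 3 SD, cut at about 49% in these data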
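test system = CHO RD-HGA16 cells bearing hTAAR1 | replication = singlicate | controls = DMSO-only wells and EC80 β-PEA-stimulated wells | reagent = EC80 β-phenethylamine stimulus | read-out basis = percent inhibition of PEA-evoked calcium signal, max/basal emission ratio | schedule = seeding 17-24 h prior, 75-min 37 °C, 30-min RT dye loading | signal = kinetic Fluo-8 calcium fluorescence measurement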
OXTR ag = human OXTR agonists, primary screen, fluorescence, CHO-OTR cells, Fluo-8 calcium; Oxytocin receptor (Homo sapiens), P30559; Fluo-8 calcium fluorescence; normalized: DMSO 0%, oxytocin 100%; 0.32% of 320,000 active; activation, % at 3 µM;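 active = activation above the mean of all tested compounds plus 3 SD, cutoff set per screening run, cut at about 20% in these data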;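 note: peak over basal fluorescence ratio from a 100 s FLIPR kinetic read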
TAAR1 agonist = human TAAR1 agonists, primary screen, Fluo-8 calcium fluorescence, CHO RD-HGA16 cells | vehicle wells 0%, saturating PEA agonist 100% | activation, % at 3 µM | 0.99% of 360,000 active;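 active = activation above the mean activation of all test compounds in the run plus 3 SD, cut at about 38% in these data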
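System: CHO RD-HGA16 cells carrying human TAAR1 plus Gα16; Incubation: 17-24 h seeding, 75 min 37 °C dye, 30 min RT; Measured by: Fluo-8 fluorescence, 5 s baseline then 140 s kinetic read; Control set: DMSO and PEA EC100; Replication: single well for each compound.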
V1R ag counter = agonists of human V1a receptor, primary screen, counter-screen for OXTR agonist project, fluorescence, CHO-V1R cells | activation, % at 3 µM | Vasopressin V1a receptor (Homo sapiens), P37288 | Fluo-8 calcium fluorescence, agonist mode; 0% DMSO, 100% 3 nM vasopressin | 0.25% of 320,000 active;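 active = activation above the mean activation of all tested compounds plus 3 SD, per screening run, cut at about 20% in these data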;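 note: signal is peak over basal fluorescence ratio across a 100 second FLIPR read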
Target sequence (P37288 whole entry, looked up): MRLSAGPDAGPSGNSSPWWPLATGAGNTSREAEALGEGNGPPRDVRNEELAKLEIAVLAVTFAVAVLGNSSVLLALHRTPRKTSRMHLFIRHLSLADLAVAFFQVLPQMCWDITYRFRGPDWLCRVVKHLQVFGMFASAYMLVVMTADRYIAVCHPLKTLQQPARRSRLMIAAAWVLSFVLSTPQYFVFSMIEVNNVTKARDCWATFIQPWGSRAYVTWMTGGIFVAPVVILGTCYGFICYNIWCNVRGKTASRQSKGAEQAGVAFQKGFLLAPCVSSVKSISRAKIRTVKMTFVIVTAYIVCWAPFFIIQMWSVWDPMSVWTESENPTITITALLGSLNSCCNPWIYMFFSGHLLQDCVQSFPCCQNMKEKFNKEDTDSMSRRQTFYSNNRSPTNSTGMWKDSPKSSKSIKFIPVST
OXTR pot confirm = human OXTR potentiators, confirmation, fluorescence, CHO-OTR cells, triplicate; shares compounds with OXTR potentiator; Fluo-8 calcium fluorescence, potentiation; scaled from low-dose to maximal oxytocin; activation, % at 3 µM; 180 tested, under 10 active;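 active = mean percent activation over triplicates above a cutoff set from solvent-only control plates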;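 note: compounds tested in the presence of an EC15 dose of oxytocin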
Hits are given with their value; i = inactive; nt = no result shown.

SMILES	OXTR potentiator	TAAR1 antagonist	OXTR ag	TAAR1 agonist	V1R ag counter	OXTR pot confirm
C=CCN=C1NC(c2cccc(F)c2)C(C(=O)OC)=C(C)N1Cc1ccccc1C(F)(F)F (stereo not drawn)	nt	i	nt	i	nt	nt
COCCCNc1c2c(nc3nnnn13)CCCC2	13	i	i	i	i	i
Cc1c(C(=O)NCCc2ccccc2)oc2ccccc12	11	i	i	i	i	i
Cc1ccc(SCc2cc(=O)n3[nH]cnc3n2)cc1	9.8	i	i	i	i	i
CCOc1ccc(C(=O)N2CCc3ccccc32)cc1	12	i	i	i	i	i
CC(C)(C)NC(=O)c1cc(C(C)(C)C)c(O)c(C(C)(C)C)c1	10	i	i	i	i	i
CC(/C=N/NC(=O)c1cnccn1)=C\c1ccco1	i	i	i	i	i	nt
Cc1ccc(C)c(NC(=O)CCN2C(=O)C3CC=CCC3C2=O)c1 (stereo not drawn)	15	i	i	i	i	i
O=C(/C=C/c1ccc([N+](=O)[O-])cc1)c1cccnc1	13	i	i	i	i	i
CC(=O)N1CCN(S(=O)(=O)c2cccc(C(=O)OCN3C(=O)c4ccccc4C3=O)c2)CC1	11	i	i	i	i	i
CCN1C(=S)N[C@@H](c2ccccc2)C(C(=O)OC)=C1C	i	i	i	i	i	nt
Cc1cc(C(=O)N2CCN(CCc3ccccc3)CC2)no1	10	i	i	i	i	i
CCOc1ccccc1NC(=O)c1cccc(NC(=O)CC(c2ccccc2)c2ccccc2)c1	26	i	i	i	i	9.7
COc1cc(/C=C2/S/C(=N/S(=O)(=O)Cc3ccccc3)NC2=O)c([N+](=O)[O-])cc1OC	13	i	i	i	i	i
CN(Cc1nc2ccccc2c(=O)[nH]1)C(=O)c1ccc(S(=O)(=O)N2CCCC2)cc1	13	i	i	i	i	i
CCOC(=O)N1CCN(C(=O)COc2ccc(Cl)cc2)CC1	12	i	i	i	i	i
CC1CCc2nn(CC(=O)NCc3ccco3)cc2C1 (stereo not drawn)	13	i	i	i	i	i
COC(=O)c1nc(NNC(=O)c2ccccc2)sc1-c1ccccc1	i	i	i	i	i	nt
COc1ccc(Nc2cc(C)nc(NCc3ccccc3)n2)cc1	i	i	i	i	i	nt
COc1cc(OC)cc(-c2c(-c3cccs3)c3cc(-c4ccc(C(N)=O)cc4)ccc3n2C)c1	13	i	i	i	i	i
Fc1ccc(NC(=S)N2CCOCC2)c(F)c1	i	i	i	i	i	nt
COc1ccc(N(CC(=O)NCC(C)C)S(=O)(=O)c2ccccc2)cc1	i	i	i	i	i	nt
C[C@@H]1ON(C)[C@H]2C[C@H]3c4cc(-c5cccc(Cl)c5)ccc4CCN3C[C@@H]12	nt	i	nt	i	nt	nt
COC(=O)[C@]12CCCCC=C1N(CCc1ccc(OC)c(OC)c1)C(=O)[C@H](CC(=O)N1CCCC1)C2	nt	i	nt	i	nt	nt
Cc1cc(SCC(=O)c2ccc(Cl)cc2)nc(=O)[nH]1	12	i	i	i	i	i
SMILES	OXTR potentiator	TAAR1 antagonist	OXTR ag	TAAR1 agonist	V1R ag counter	OXTR pot confirm
O=C(Cc1ccccc1)NC1c2ccccc2-c2ccccc21	i	i	i	i	i	nt
O=C(COC(=O)Cc1ccc(Cl)cc1)Nc1ccccc1-c1ccccc1	i	i	i	i	i	nt
CCCOc1ccc(-c2c(C(=O)N/N=C/c3ccc(C)cc3)nnn2-c2nonc2N)cc1	22	i	i	i	i	i
O=C(Nc1ccccc1)N(CCc1nc2ccccc2[nH]1)C1CCCC1	i	i	i	i	i	nt
COc1ccc(NC(=O)c2ccc3c(c2)S(=O)(=O)N=C2CCCCCN23)cc1S(N)(=O)=O	nt	i	nt	i	nt	nt
CCOC(=O)c1sc(C)c2c1NC1(CCCCC1)NC2=O	11	i	i	i	i	i
Cc1ccc([C@H]2C[C@@H](O)[C@H](n3cc(-c4ccc(F)cc4)nn3)CN2Cc2cccs2)cc1	nt	i	nt	i	nt	nt
